Laboratory results taken from publication PMC5080318 (Cancer Chemotherapy and Pharmacology, 2016).
Where two headings read alike, the source gives them in different places. Marks after values point to notes of the source that are not given here.

What was measured:
[1] = system: patients with advanced solid tumors; details: cited from earlier work
[2] = system: acute myeloid leukemia (AML); details: cited from earlier work; for complete response rate / febrile neutropenia / stomatitis: randomized phase II trial, elderly patients with AML
tumor cell lines = details: 48 h following treatment; cited from earlier work
[3] = system: xenograft models of human non-small cell lung cancer, colon carcinoma, and pancreas carcinoma; details: cited from earlier work
[4] = system: alpha-1-acid glycoprotein (AGP); details: preclinical; ref Boehringer Ingelheim, data on file; cited from earlier work
[5] = system: phosphorylated histone H3 (pHH3); details: in vitro; cited from earlier work
[6] = system: patients with advanced solid tumors; details: in vivo
[7] = system: HCT 116 colorectal cancer model; details: preclinical models; ref Boehringer Ingelheim; data on file; cited from earlier work
[8] = system: patients with advanced solid tumors; assay: phase I safety: adverse events
[9] = phase I pharmacokinetics, plasma and urine; assay type: in vivo, human; details: for mean terminal half-life: range over doses
advanced solid tumors = assay: antitumor activity; assay type: in vivo, human
[10] = system: patients with advanced solid tumors; assay: phase I dose escalation: DLT and MTD; assay type: in vivo
[11] = system: caspase-cleaved cytokeratin-18 (CK-18); assay: plasma caspase-cleaved CK-18; assay type: in vivo, human; details: both schedules
Method in brief: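 Plasma was drawn pre-dose and at 48, 72 and 120 h after the first two 24-h IV infusions in each schedule: Days 1 and 15 of a 4-week cycle, or Day 1 of a 3-week cycle. Further samples were taken pre-dose and at 120 h post-dose up to Cycle 6. Caspase-cleaved CK-18 was quantified by validated ELISA.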

[12] = system: solid tumors and hematological malignancies; details: cited from earlier work; for antitumor activity: phase I trials, solid tumors and hematological malignancies

O=C(O)c1ccc(Nc2ncc3c(n2)-c2ccc(Cl)cc2C(c2c(F)cccc2F)=NC3)cc1 [MLN8054]
dose-limiting toxicities [1]: DLTs of liver enzyme elevations were observed

Nc1ccn([C@@H]2O[C@H](CO)[C@@H](O)[C@@H]2O)c(=O)n1 [LDAC, cytosine arabinoside]
complete response rate [2]: 11.5% | febrile neutropenia [2]: 19% | stomatitis [2]: 15%

CC(C)NC(=O)[C@H]1CCC[C@H]1Nc1nc(Nc2ccc(C(=O)N(C)C3CCN(C)CC3)cc2)ncc1C(F)(F)F [BI 811283]
polyploidy, share of cells (tumor cell lines): up to 80% | pHH3 in xenograft models ([3]; marker of Aurora B kinase inhibition): decrease in pHH3 | effect on tumor growth in xenograft models ([3]; tumor regression in some cases): dose-dependent inhibition of tumor growth | protein binding [4]: dependent on the plasma concentrations of alpha-1-acid glycoprotein (AGP) | time of treatment until pHH3 was reduced [5]: ≤ 1 h | drug-related Alopecia, grade All [6]: 11 (17.5) n (%) | drug-related Fatigue, grade ≥3 [6]: 1 (1.7) n (%) | drug-related Nausea, grade ≥3 [6]: 1 (1.6) n (%) | drug-related alopecia, patients [6]: 19.8% | drug-related decreased appetite, patients [6]: 14.9% | drug-related diarrhea, patients [6]: 16.5% | drug-related fatigue, patients [6]: 31.4% | drug-related leukopenia, patients [6]: 28.9% | drug-related nausea, patients [6]: 24.0% | drug-related neutropenia, patients [6]: 33.1% | antitumor activity of weekly and 2-weekly 24-h continuous infusion [7]: similarly strong antitumor activity | deaths considered related to the study treatment ([8]; 22 patients with fatal AEs): None | drug-related Alopecia, grade All ([8]; Schedule B, Total (N = 58)): 12 (20.7) n (%) | patients with SAEs regarded as drug related ([8]; all patients): Thirteen | patients with fatal AEs ([8]; all patients, n = 22): 18.2% | patients with serious AEs (SAEs) ([8]; all patients, n = 61): 50.4% | drug-related SAE febrile neutropenia ([8]; all patients, most common drug-related SAE): seven | patients with SAEs regarded as drug related ([8]; schedule A, n = 3): 4.8% | patients with fatal AEs ([8]; schedule A, n = 10): 15.9% | patients with serious AEs (SAEs) ([8]; schedule A, n = 33): 52.4% | patients with SAEs regarded as drug related ([8]; schedule B, n = 10): 17.2% | patients with fatal AEs ([8]; schedule B, n = 12): 20.7% | patients with serious AEs (SAEs) ([8]; schedule B, n = 28): 48.3% | exposure to total BI 811283 (bound and unbound) in patients with higher AGP plasma concentrations ([9]; human, in vivo): trend toward increased exposure | time to maximum plasma concentration after start of infusion ([9]; human, in vivo, iv): 20 to 24 h | Cmax and AUC0–∞ versus dose ([9]; in vivo): increased in a dose-dependent manner | fraction excreted in urine ([9]; in vivo): 4 to 12 % of the administered dose | time after end of infusion in which most of the compound was eliminated ([9]; in vivo): ≤ 6 h | mean terminal half-life ([9]; schedule A): 11.4 to 30.5 h | mean terminal half-life ([9]; schedule B): 10.1 to 27.0 h | best overall response SD, share of patients (advanced solid tumors; both treatment schedules): approximately 30% | objective response (advanced solid tumors; either treatment schedule): No patients | Patients with DLT ([10]; schedule A, 5 mg, n 3, first cycle): 0 | Patients with DLT ([10]; schedule A, 10 mg, n 7, first cycle): 1 | Patients with DLT ([10]; schedule A, 13.5 mg, n 3, first cycle): 0 | Patients with DLT ([10]; schedule A, 18 mg, n 3, first cycle): 0 | Patients with DLT ([10]; schedule A, 24 mg, n 4, first cycle): 0 | Patients with DLT ([10]; schedule A, 32 mg, n 3, first cycle): 0 | Patients with DLT ([10]; schedule A, 43 mg, n 5, first cycle): 0 | Patients with DLT ([10]; schedule A, 58 mg, n 3, first cycle): 0 | Patients with DLT ([10]; schedule A, 78 mg, n 7, first cycle): 1 | Patients with DLT ([10]; schedule A, 105 mg, n 6, first cycle): 1 | Patients with DLT ([10]; schedule A, 125 mg (MTD), n 16 incl. expansion cohort, first cycle): 1 | Patients with DLT ([10]; schedule A, 140 mg, n 3, first cycle): 2 | maximum tolerated dose (MTD) ([10]; schedule A: 24-h infusion Days 1 and 15 of a 4-week cycle): 125 mg | Patients with DLT ([10]; schedule B, 13.5 mg, n 3, first cycle): 0 | Patients with DLT ([10]; schedule B, 18 mg, n 3, first cycle): 0 | Patients with DLT ([10]; schedule B, 24 mg, n 3, first cycle): 0 | Patients with DLT ([10]; schedule B, 32 mg, n 4, first cycle): 0 | Patients with DLT ([10]; schedule B, 43 mg, n 3, first cycle): 0 | Patients with DLT ([10]; schedule B, 58 mg, n 3, first cycle): 0 | Patients with DLT ([10]; schedule B, 78 mg, n 3, first cycle): 0 | Patients with retrospectively identified potential DLT ([10]; schedule B, 105 mg, n 6): 2 | Patients with DLT ([10]; schedule B, 105 mg, n 6, first cycle): 1^c | Patients with retrospectively identified potential DLT ([10]; schedule B, 125 mg, n 3): 1 | Patients with DLT ([10]; schedule B, 125 mg, n 3, first cycle): 0^c | Patients with DLT ([10]; schedule B, 150 mg, n 3, first cycle): 0 | Patients with retrospectively identified potential DLT ([10]; schedule B, 180 mg, n 3): 1 | Patients with DLT ([10]; schedule B, 180 mg, n 3, first cycle): 0^c | Patients with DLT ([10]; schedule B, 230 mg, second cohort n 3 (after 300 mg), first cycle): 0 | Patients with DLT ([10]; schedule B, 270 mg, n 5, first cycle): 2 | Patients with DLT ([10]; schedule B, 300 mg, n 3, first cycle): 2 | maximum tolerated dose (MTD) ([10]; schedule B: 24-h infusion Day 1 of a 3-week cycle): 230 mg | level of caspase-cleaved CK-18 in plasma after infusion [11]: no consistent trend

COc1cc(Nc2ncc3c(n2)-c2ccc(Cl)cc2C(c2c(F)cccc2OC)=NC3)ccc1C(=O)O [alisertib]
clinical activity ([12]; phase II study, preliminary evidence): durable disease control in multiple cancer types

CC(=O)NCC(=O)N1[C@@H]2CC[C@H]1c1ccc(Nc3ncc(C(F)(F)F)c(NC4CCC4)n3)cc12 [PF-03814735]
antitumor activity [12]: limited antitumor activity

O=C(Nc1c[nH]nc1-c1nc2ccc(CN3CCOCC3)cc2[nH]1)NC1CC1 [AT9283]
antitumor activity [12]: limited antitumor activity

CCN(CCCOc1ccc2c(Nc3cc(CC(=O)Nc4cccc(F)c4)n[nH]3)ncnc2c1)CCOP(=O)(O)O [barasertib]
response rate ([2]; in combination with low-dose cytosine arabinoside (LDAC), AML): 45% | hematological response rate ([2]; monotherapy, phase I/II trials, AML): 19–25% | complete response rate [2]: 35.4% | febrile neutropenia [2]: 67% | stomatitis [2]: 71% | clinical activity ([12]; advanced solid tumors): limited activity in solid tumors

CO[C@@H](C(=O)N1Cc2n[nH]c(NC(=O)c3ccc(N4CCN(C)CC4)cc3)c2C1)c1ccccc1 [danusertib]
clinical activity ([12]; advanced hematological malignancies): promising clinical activity | clinical activity ([12]; phase I/II studies in advanced solid tumors): limited activity
